# Ecoli WT expand: E. coli BW25113 growth inhibition, expanded screen. OD600 absorbance. growth inhibition, % at 100 µM. 98,000 tested, 0.15% active. AID 710;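 active means growth inhibition above about 50% at one test dose, limit read from the data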;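 further: growth measured after 20 h incubation at 37 °C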
# Ecoli tolC: E. coli tolC mutant growth inhibition; E. coli BW25113 tolC mutant growth, OD615; growth inhibition, % at 10 µM (by protocol); 65,000 tested, 2.2% active; AID 573;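 active means growth inhibition at or above a cutoff equal to the mean over every tested compound plus 3 SD, cut at about 60% in these data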;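 further: growth measured after 20 h incubation at 37 °C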
#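 Signal: optical density read at 615 nm; Assay system: E. coli ΔtolC::kan strain BW25113; Times: 20 h incubation with compound, 37 °C; Dosing: 10 µM final, single dose.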
# CYP2C9 activ: CYP2C9 (human) activation | P11712 | recombinant CYP2C9, luciferin-H conversion, luminescence; stronger effect = higher value; factor 1 = untreated enzyme, 0 = blocked | activation factor at 5 µM | 96,000 tested, 1.4% active | AID 1024;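 active means activation factor of 2 or more for CYP2C9 at a 5 µM dose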;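 further: 0 = sulfaphenazole-blocked wells and 1 = vehicle-only wells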
# CYP2C9 inh: inhibitors of human CYP2C9; 96,000 tested, 20% active; inhibition, % at 5 µM; CYP2C9 Supersomes, luciferin-H conversion, luminescence; P11712;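 active means blocking of liver enzyme CYP2C9 beyond about 50% at 5 µM, limit read from the data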
# CYP2C19 inhib: inhibitors of human CYP2C19; 96,000 tested, 21% active; inhibition, % at 5 µM; P33261; CYP2C19 Supersomes, luciferin-H EGE luminescence, 30 min;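 active means CYP2C19 inhibition above a set limit at 5 µM in the primary screen, cut at about 50% in these data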;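 further: plate controls were negative control wells for no effect and 2.5 mM tranylcypromine positive control for full effect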
# Target sequence (P33261 whole entry, looked up): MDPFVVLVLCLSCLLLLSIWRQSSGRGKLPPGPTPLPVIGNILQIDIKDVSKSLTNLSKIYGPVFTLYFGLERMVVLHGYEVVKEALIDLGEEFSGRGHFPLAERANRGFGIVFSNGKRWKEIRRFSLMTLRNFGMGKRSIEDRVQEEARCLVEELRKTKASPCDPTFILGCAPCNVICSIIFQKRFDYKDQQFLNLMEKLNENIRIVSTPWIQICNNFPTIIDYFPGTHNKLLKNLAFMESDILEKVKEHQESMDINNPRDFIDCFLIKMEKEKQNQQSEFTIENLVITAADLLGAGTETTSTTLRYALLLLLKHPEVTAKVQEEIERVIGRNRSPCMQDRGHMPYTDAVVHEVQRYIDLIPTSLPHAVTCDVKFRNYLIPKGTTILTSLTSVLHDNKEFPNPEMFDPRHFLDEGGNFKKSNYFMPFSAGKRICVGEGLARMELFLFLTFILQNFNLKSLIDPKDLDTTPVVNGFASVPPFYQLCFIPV
# CYP2C19 activ: activators of human cytochrome P450 2C19; activation factor at 5 µM; P33261; 96,000 tested, under 10 active; recombinant CYP2C19, luciferin-H EGE luminescence; stronger effect = higher value; 0 = fully inhibited enzyme, 1 = untreated enzyme; AID 1025;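 active means activation factor of at least 2 at 5 µM in the primary screen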;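 further: 0 = wells with 2.5 mM tranylcypromine and 1 = vehicle-only wells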
# Starred values were filed as active, the others as inactive; nt = not tested or not shown. This is a sample that favours compounds with a hit; in the whole collection about 29% have one here.
SMILES,Ecoli WT expand,Ecoli tolC,CYP2C9 activ,CYP2C9 inh,CYP2C19 inhib,CYP2C19 activ
CC1=C(C(=O)Nc2ccccc2)C(c2cccnc2)n2nc(-c3cccnc3)nc2N1 (stereo unspecified),-4.0,-15.6,0.3,75.0*,26.4,0.7
COc1cccc(C(=O)N(C)c2nnc(-c3ccncc3)s2)c1,2.0,nt,0.1,89.3*,100.0*,0
O=C(/C=C/Nc1cccc(C(F)(F)F)c1)c1ccc(Oc2ncccn2)cc1,-4.0,nt,1.1,-5.4,29.4,0.7
Cc1cc(NC(=O)c2noc3c2CCc2ccccc2-3)n(-c2ccccc2)n1,0.0,-9.0,1,4.1,-1.1,1
O=C1NCCCc2nonc21,0.0,-18.7,1.1,-13.5,-15.6,1.2
CCc1ccc(CCC(=O)Nc2ccc(C)c(C)c2)o1,-2.0,12.6,0.9,13.5,51.1*,0.5
Cc1ccc2nc(-c3ccc(NC(=O)Cc4cccs4)cc3)[nH]c2c1,-23.0,nt,0.6,43.6,3.4,1
O=C(CCc1nc(-c2ccccc2)no1)NCCc1ccccc1,7.0,nt,0.6,36.1,46.0,0.5
COc1ccc(-c2ccc(SCC(=O)N3CCCC3)nn2)cc1OC,-9.0,-7.2,1.1,-5.8,-6.5,1.1
Cn1cc([N+](=O)[O-])c(C(=O)Nc2cc(Oc3cccnc3)cc([N+](=O)[O-])c2)n1,2.0,nt,0.2,78.1*,72.4*,0.3
O=C(NCC1CCCO1)C1C2C=CC3(CN(Cc4cccs4)C(=O)C13)O2 (stereo unspecified),1.0,0.0,0.8,17.3,3.4,1
COc1ccccc1-n1c(=O)oc2ccc(Cl)cc2c1=O,46.0,100.0*,0.8,19.8,27.3,0.7
O=C(O)c1ccc(NC(=S)NC(NC(=O)c2ccco2)C(Cl)(Cl)Cl)cc1 (stereo unspecified),0.0,nt,1.1,-6.9,-1.3,1
Cc1ccc(OCc2nc(-c3ccccc3)no2)c(C)c1,6.0,16.4,0.4,58.6*,72.3*,0.3
O=c1cc(N2CCCC2)[nH]c(=O)n1-c1ccc(Cl)cc1,nt,-14.9,nt,nt,nt,nt
CCCc1oc2c(c(=O)c1CC)C(=O)CC(C)(C)C2,4.0,-16.2,0.8,22.1,40.8,0.6
COc1ccccc1NS(=O)(=O)c1ccccc1C#N,-3.0,-14.1,2.7*,-173.9,57.8*,0.4
O=C(CSc1ccc2nnc(-c3ccncc3)n2n1)Nc1ccc2c(c1)OCO2,3.0,-7.2,0.4,57.5*,6.2,0.9
CCc1nc(N2CCCC2C(=O)O)c2oc3ccccc3c2n1 (stereo unspecified),-5.0,-15.2,1,-2.4,3.0,1
CCN1c2ccccc2-c2nc3ccccc3n2C1c1ccco1 (stereo unspecified),-12.0,nt,0.4,58.6*,28.1,0.7
CC1(C)CC(=O)C2=C(C1)OC(N)=C(C#N)C2c1cccc(OC(=O)c2ccco2)c1 (stereo unspecified),26.0,-0.8,0.2,75.9*,-14.7,1.1
COC(=O)c1cc(OC)c(OC)cc1NC(=O)CCC1CCCC1,2.0,45.6,1,-3.9,11.4,0.9
Nn1c(COc2ccccc2)nc2ccccc2c1=O,3.0,-15.7,0.8,23.3,51.8*,0.5
COc1ccccc1C(=O)Nc1ccccc1N1CCN(S(C)(=O)=O)CC1,3.0,17.3,0.3,74.3*,68.8*,0.3
O=C(O)c1ccc(NS(=O)(=O)/C=C/c2ccccc2)cc1,0.0,-8.8,0.9,5.0,6.0,0.9
SMILES,Ecoli WT expand,Ecoli tolC,CYP2C9 activ,CYP2C9 inh,CYP2C19 inhib,CYP2C19 activ
O=C(NCC(=O)N(CC1CCCO1)C1(C(=O)NC2CCCCC2)CCCCC1)c1ccccc1 (stereo unspecified),3.0,nt,1,-1.9,-1.7,1
O=C(CCSCCC(=O)NCc1ccco1)NCc1ccco1,5.0,-14.0,0.1,89.5*,16.4,0.8
CCCCOc1ccc(-c2nnn(C(C)C(=O)OCC)n2)cc1 (stereo unspecified),13.0,35.2,0.3,68.0*,49.2,0.5
CCOC(=O)C1=C(C)NC2=C(C(=O)CC(C)(C)C2)C1c1ccc(N(C)C)cc1 (stereo unspecified),4.0,21.9,0.6,39.1,24.4,0.8
COc1ccccc1N1CCN(C(=O)C(C)N(c2ccc(C)cc2)S(C)(=O)=O)CC1 (stereo unspecified),-2.0,5.7,0.9,12.7,12.0,0.9
Cc1cc(C)c(Cn2c(=O)n(CCCC(=O)NCc3ccco3)c(=O)c3sccc32)c(C)c1,1.0,nt,0.4,61.4*,26.7,0.7

# Source: PubChem BioAssay (several laboratories)
